{"source": "ChEMBL document CHEMBL3407477", "about": "“Synthesis and biological evaluation of compact, conformationally constrained bifunctional opioid agonist - neurokinin-1 antagonist peptidomimetics” (Eur J Med Chem, 2015)", "key": {"Rattus norvegicus [1]": {"test_system": "Rattus norvegicus", "experiment": "(§1) Antiallodynic effect in Wistar rat chronic constriction injury model assessed as cross tolerance developement pretreated with H-Dmt-D-Arg-Aba-beta-Ala-NMe-Bn at 1 nmol, it qd for 6 days administered from 7 days post CCI challenge to day 13 measured 30 mins post morphine challenge by cold plate test", "assay_type": "functional, organism-based", "outline": "(§2)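 CCI Wistar rats were made tolerant by 6 days of once-daily i.t. dosing (morphine 3.5 nmol or hybrid 1 nmol). On day 13 they received a single i.t. challenge (morphine 3.5 nmol or hybrid 1 nmol) against repeated-vehicle controls. Von Frey and cold plate tests were run 30 min later. Data are %MPE, 6-8 rats/group, ANOVA with Bonferroni.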"}, "Rattus norvegicus [2]": {"organism": "Rattus norvegicus", "experiment": "Antiallodynic effect in Wistar rat chronic constriction injury model at 0.35 to 35 nmol, it measured 7 days post CCI challenge by Von Frey test", "assay_type": "functional, organism-based", "outline": "(§3)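 Male Wistar rats (300-350 g) with i.t. catheters (L4-L6) had CCI made by four loose silk ligatures on the right sciatic nerve. On day 7 they received a single i.t. dose in water for injection. Mechanical allodynia was measured 30 min later with an automatic von Frey device (0.5-26 g) on the midplantar hind paw. Data are %MPE, 6-12 rats/group, ANOVA with Bonferroni.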"}, "Rattus norvegicus [3]": {"test_system": "Rattus norvegicus", "experiment": "as §1, with “H-Dmt-D-Arg-Aba-Gly-NMe-3',5'-(CF3)2-Bn” for “H-Dmt-D-Arg-Aba-beta-Ala-NMe-Bn”", "assay_type": "functional, organism-based", "outline": "as §2"}, "Rattus norvegicus [4]": {"test_system": "Rattus norvegicus", "experiment": "Antinociceptive activity in it dosed Wistar rat after 30 mins by tail flick test", "assay_type": "functional", "outline": "(§4)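 Naive male Wistar rats (250-300 g) with i.t. catheters received a single i.t. injection in water for injection (5 µl plus 10 µl flush), 7 days after catheter implantation. Tail-flick latency to a light-bulb heat stimulus at two-thirds of tail length was read 30 min post-dose (timepoints up to 180 min), with a 9 s cut-off. Data are %MPE = (TL-BL)/(cut-off-BL)×100, 7-12 rats/group, ANOVA with Bonferroni.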"}, "Rattus norvegicus [5]": {"test_system": "Rattus norvegicus", "experiment": "Antiallodynic effect in Wistar rat chronic constriction injury model assessed as tolerance to neuropathic pain at 3.5 nmol, it qd for 6 days administered from 7 days post CCI challenge to day 13 by cold plate test", "assay_type": "functional, organism-based", "outline": "(§5)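 CCI Wistar rats received once-daily i.t. injections (morphine 3.5 nmol, hybrids 1 nmol, in water for injection) from day 7 to day 13 after CCI. Von Frey and 5 °C cold plate tests were run 30 min after each dose. Data are %MPE and AUC, 12-16 rats/group, ANOVA with Bonferroni.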"}, "Rattus norvegicus [6]": {"test_system": "Rattus norvegicus", "experiment": "Reduction of hyperalgesia in it dosed Wistar rat measured 7 days post CCI challenge by cold plate test", "assay_type": "functional", "outline": "(§6)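 In catheterized male Wistar rats with sciatic CCI, a single i.t. dose in water for injection was given on day 7. Thermal hyperalgesia was measured 30 min later as latency to hind-paw shake on a 5 °C cold plate. Data are %MPE, 6-12 rats/group, ANOVA with Bonferroni.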"}, "Rattus norvegicus [7]": {"test_system": "Rattus norvegicus", "experiment": "as §1, with “H-Dmt-D-Arg-Aba-Gly-NMe-3',5'-(CF3)2-Bn” for “H-Dmt-D-Arg-Aba-beta-Ala-NMe-Bn”, “Von frey” for “cold plate”", "assay_type": "functional, organism-based", "outline": "as §2"}, "Rattus norvegicus [8]": {"test_system": "Rattus norvegicus", "experiment": "Antiallodynic effect in Wistar rat chronic constriction injury model assessed as tolerance to neuropathic pain at 3.5 nmol, it qd for 6 days administered from 7 days post CCI challenge to day 13 by Von Frey test", "assay_type": "functional, organism-based", "outline": "as §5"}, "Rattus norvegicus [9]": {"organism": "Rattus norvegicus", "experiment": "Reduction of hyperalgesia in Wistar rat chronic constriction injury model at 1 nmol, it measured 7 days post CCI challenge by cold plate test", "assay_type": "functional, organism-based", "outline": "as §6"}, "Rattus norvegicus [10]": {"test_system": "Rattus norvegicus", "experiment": "Antiallodynic effect in Wistar rat chronic constriction injury model assessed as cross tolerance developement pretreated with H-Dmt-D-Arg-Aba-beta-Ala-NMe-Bn at 1 nmol, it qd for 6 days administered from 7 days post CCI challenge to day 13 measured 30 mins post morphine challenge by Von Frey test", "assay_type": "functional, organism-based", "outline": "as §2"}, "Rattus norvegicus [11]": {"test_system": "Rattus norvegicus", "experiment": "Antiallodynic effect in it dosed Wistar rat measured 7 days post CCI challenge by Von Frey test", "assay_type": "functional", "outline": "as §3"}, "Substance-P receptor [12]": {"biological_target": "T1, Substance-P receptor (Homo sapiens, UniProt P25103)", "T1 sequence (P25103 whole entry)": "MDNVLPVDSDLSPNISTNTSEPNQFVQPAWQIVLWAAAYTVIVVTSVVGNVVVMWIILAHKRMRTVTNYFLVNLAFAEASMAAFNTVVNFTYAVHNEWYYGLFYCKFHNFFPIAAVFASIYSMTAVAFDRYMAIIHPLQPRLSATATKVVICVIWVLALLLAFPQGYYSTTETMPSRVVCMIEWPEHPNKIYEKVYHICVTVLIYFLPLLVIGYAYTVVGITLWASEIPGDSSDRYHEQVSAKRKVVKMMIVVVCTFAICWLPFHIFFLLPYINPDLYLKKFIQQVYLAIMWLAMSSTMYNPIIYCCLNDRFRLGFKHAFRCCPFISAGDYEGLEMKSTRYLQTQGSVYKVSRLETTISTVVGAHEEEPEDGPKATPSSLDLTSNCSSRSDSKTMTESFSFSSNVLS", "experiment": "Antagonist activity at human NK1 receptor expressed in CHO cells by luminescence assay in presence of SP peptide", "assay_type": "cell-based", "settings": "read-out: pA2 (converted)"}, "[13]": {"biological_target": "Delta-type opioid receptor (Rattus norvegicus, UniProt P33533)", "sequence (P33533 whole entry)": "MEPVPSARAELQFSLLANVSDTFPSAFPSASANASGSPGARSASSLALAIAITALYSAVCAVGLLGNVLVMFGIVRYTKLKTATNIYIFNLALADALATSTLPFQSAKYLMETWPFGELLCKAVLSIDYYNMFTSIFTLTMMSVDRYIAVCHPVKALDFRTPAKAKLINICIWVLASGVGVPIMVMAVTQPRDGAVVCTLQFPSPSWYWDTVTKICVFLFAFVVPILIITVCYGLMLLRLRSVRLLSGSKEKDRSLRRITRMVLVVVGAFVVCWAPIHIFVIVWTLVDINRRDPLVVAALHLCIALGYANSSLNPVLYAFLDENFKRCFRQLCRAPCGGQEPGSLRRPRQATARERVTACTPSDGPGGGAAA", "experiment": "Displacement of [3H]DSLET from rat brain DOR after 2 hrs", "outline": "(§7)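 Rat brain membranes were incubated 2 h at 0 °C with 0.72 nM [3H]DAMGO (MOR) or 0.78 nM [3H]DSLET (DOR). IC50 came from log-dose displacement curves.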"}, "Substance-P receptor [14]": {"biological_target": "T1, Substance-P receptor", "experiment": "Displacement of [3H]SP from human NK1 receptor expressed in CHO cells after 20 mins by liquid scintillation counting analysis", "assay_type": "cell-based", "outline": "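Membranes from hNK1/CHO cells (20 µg) were incubated with 0.4 nM [3H]SP and six test concentrations in duplicate. Buffer was 50 mM Tris pH 7.4 with 5 mM MgCl2, bacitracin, bestatin, captopril and PMSF, for 20 min at 25 °C. Nonspecific binding was defined with 10 µM SP. Samples were filtered on PEI-soaked GF/B, counted by scintillation, three independent experiments. Ki by Cheng-Prusoff from nonlinear-regression IC50.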"}, "Mu-type opioid receptor [15]": {"biological_target": "Mu-type opioid receptor (Cavia porcellus, UniProt P97266)", "sequence (P97266 whole entry)": "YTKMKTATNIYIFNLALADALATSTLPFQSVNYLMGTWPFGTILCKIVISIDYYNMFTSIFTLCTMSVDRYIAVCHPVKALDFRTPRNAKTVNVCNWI", "experiment": "Activation of MOR in guinea pig ileum", "assay_type": "tissue-based", "outline": "(§8)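 Isolated guinea pig ileum (MOR) and mouse vas deferens (DOR) bioassays. A [Leu5]enkephalin standard dose-response curve was run on each tissue preparation, and test IC50 values were normalized to it. Values are means of 3-4 experiments.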"}, "Rattus norvegicus [16]": {"organism": "Rattus norvegicus", "experiment": "Selectivity ratio of Ki for rat brain DOR to Ki for rat brain MOR"}, "Mu-type opioid receptor [17]": {"biological_target": "Mu-type opioid receptor (Rattus norvegicus, UniProt P33535)", "sequence (P33535 whole entry)": "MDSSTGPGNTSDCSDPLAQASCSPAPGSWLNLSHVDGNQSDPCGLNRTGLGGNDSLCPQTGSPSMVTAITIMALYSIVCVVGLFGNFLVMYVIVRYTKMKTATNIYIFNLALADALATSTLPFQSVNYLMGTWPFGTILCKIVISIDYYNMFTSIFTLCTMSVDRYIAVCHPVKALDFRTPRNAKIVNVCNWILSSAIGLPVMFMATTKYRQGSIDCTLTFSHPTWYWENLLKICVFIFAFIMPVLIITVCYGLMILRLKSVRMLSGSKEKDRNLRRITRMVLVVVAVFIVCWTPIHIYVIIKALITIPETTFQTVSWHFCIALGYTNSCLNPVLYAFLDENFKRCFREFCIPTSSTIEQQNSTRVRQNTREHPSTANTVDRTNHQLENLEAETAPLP", "experiment": "Displacement of [3H]DAMGO from rat brain MOR after 2 hrs", "outline": "as §7"}, "[18]": {"biological_target": "Delta-type opioid receptor (Mus musculus, UniProt P32300)", "sequence (P32300 whole entry)": "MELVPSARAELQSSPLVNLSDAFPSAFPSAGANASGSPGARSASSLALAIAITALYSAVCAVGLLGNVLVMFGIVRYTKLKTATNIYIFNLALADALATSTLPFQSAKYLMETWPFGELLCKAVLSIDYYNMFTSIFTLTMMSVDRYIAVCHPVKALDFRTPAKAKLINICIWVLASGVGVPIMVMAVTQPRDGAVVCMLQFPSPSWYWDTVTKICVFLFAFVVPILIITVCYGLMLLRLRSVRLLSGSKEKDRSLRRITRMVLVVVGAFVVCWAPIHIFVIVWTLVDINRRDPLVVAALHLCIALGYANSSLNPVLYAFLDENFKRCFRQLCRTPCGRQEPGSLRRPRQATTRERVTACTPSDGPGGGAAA", "experiment": "Activation of DOR in mouse vas deferens", "outline": "as §8"}, "[19]": {"biological_target": "Mu-type opioid receptor (Cavia porcellus) (UniProt P97266)", "sequence (P97266 whole entry)": "as the sequence (P97266 whole entry) above", "experiment": "Partial agonist activity at MOR in guinea pig ileum", "assay_type": "tissue-based", "outline": "as §8"}, "[20]": {"biological_target": "Mu-type opioid receptor (Cavia porcellus) (UniProt P97266)", "experiment": "Antagonist activity at MOR in guinea pig ileum", "assay_type": "tissue-based"}, "Rattus norvegicus [21]": {"organism": "Rattus norvegicus", "experiment": "Antinociceptive activity in Wistar rat at 0.001 to 0.1 nmol, it after 30 mins by tail flick test", "assay_type": "functional, organism-based", "outline": "as §4"}, "Rattus norvegicus [22]": {"organism": "Rattus norvegicus", "experiment": "Antiallodynic effect in Wistar rat chronic constriction injury model at 0.001 to 1 nmol, it measured 7 days post CCI challenge by Von Frey test", "assay_type": "functional, organism-based", "outline": "as §3"}, "Rattus norvegicus [23]": {"organism": "Rattus norvegicus", "experiment": "Toxicity in Wistar rat chronic constriction injury model at 1 nmol, it measured 7 days post CCI challenge", "assay_type": "organism-based", "settings": "in vivo, icv_or_intrathecal, 168 h"}}, "note": "Activity calls are given as the source filed them."}
{"smiles": "CN1CC[C@]23c4c5ccc(O)c4O[C@H]2[C@@H](O)C=C[C@H]3[C@H]1C5", "note": "[MORPHINE]", "values": [{"measurement": "Activity", "setting": "Rattus norvegicus [1]", "value": "inactive"}, {"measurement": "Activity", "setting": "Rattus norvegicus [2]", "value": "Active"}, {"measurement": "Activity", "setting": "Rattus norvegicus [3]", "value": "inactive"}, {"measurement": "ED50", "setting": "Rattus norvegicus [4]", "value": 0.49, "unit": "nmol"}, {"measurement": "Activity", "setting": "Rattus norvegicus [5]", "value": "Active"}, {"measurement": "ED50", "setting": "Rattus norvegicus [6]", "value": 377, "unit": "nmol"}, {"measurement": "Activity", "setting": "Rattus norvegicus [7]", "value": "inactive"}, {"measurement": "Activity", "setting": "Rattus norvegicus [8]", "value": "Active"}, {"measurement": "Activity", "setting": "Rattus norvegicus [9]", "value": "Active"}, {"measurement": "Activity", "setting": "Rattus norvegicus [10]", "value": "inactive"}, {"measurement": "ED50", "setting": "Rattus norvegicus [11]", "value": 6.25, "unit": "nmol"}]}
{"smiles": "Cc1cc(O)cc(C)c1C[C@H](N)C(=O)N[C@H](CCCNC(N)=O)C(=O)N[C@H]1Cc2ccccc2CN(CCC(=O)N(C)Cc2cc(C(F)(F)F)cc(C(F)(F)F)c2)C1=O", "values": [{"measurement": "Kb", "setting": "Substance-P receptor [12]", "value": 537, "unit": "nM"}, {"measurement": "Ki", "setting": "[13]", "value": 0.55, "unit": "nM"}, {"measurement": "Ki", "setting": "Substance-P receptor [14]", "value": 34.7, "unit": "nM"}, {"measurement": "IC50", "setting": "Mu-type opioid receptor [15]", "value": 2.03, "unit": "nM"}, {"measurement": "Ratio Ki", "setting": "Rattus norvegicus [16]", "value": 1.5}, {"measurement": "Ki", "setting": "Mu-type opioid receptor [17]", "value": 0.37, "unit": "nM"}, {"measurement": "IC50", "setting": "[18]", "value": 1.06, "unit": "nM"}]}
{"smiles": "Cc1cc(O)cc(C)c1C[C@H](N)C(=O)N[C@H](CCCNC(=N)N)C(=O)N[C@H]1Cc2ccccc2CN(CC(=O)N(Cc2cc(C(F)(F)F)cc(C(F)(F)F)c2)CC(C)C)C1=O", "values": [{"measurement": "Activity", "setting": "[19]", "value": 19.7, "unit": "nM"}, {"measurement": "Ke", "setting": "[20]", "value": 12.7, "unit": "nM"}, {"measurement": "Ki", "setting": "Substance-P receptor [14]", "value": 35, "unit": "nM"}, {"measurement": "IC50", "setting": "[18]", "value": 14.5, "unit": "nM"}]}
{"smiles": "Cc1cc(O)cc(C)c1C[C@H](N)C(=O)N[C@H](CCCNC(=N)N)C(=O)N[C@H]1Cc2ccccc2CN(CC(=O)N(Cc2ccccc2)CC(C)C)C1=O", "values": [{"measurement": "Activity", "setting": "[19]", "value": "Active"}, {"measurement": "Ke", "setting": "[20]", "value": 5.91, "unit": "nM"}, {"measurement": "Ki", "setting": "Substance-P receptor [14]", "value": 1020, "unit": "nM"}, {"measurement": "IC50", "setting": "[18]", "value": 28.7, "unit": "nM"}]}
{"smiles": "Cc1cc(O)cc(C)c1C[C@H](N)C(=O)N[C@H](CCCNC(=N)N)C(=O)N[C@H]1Cc2ccccc2CN(CC(N)=O)C1=O", "values": [{"measurement": "Activity", "setting": "Rattus norvegicus [21]", "value": "Active"}, {"measurement": "Ratio Ki", "setting": "Rattus norvegicus [16]", "value": 4}, {"measurement": "Activity", "setting": "Rattus norvegicus [9]", "value": "Active"}, {"measurement": "Activity", "setting": "Rattus norvegicus [22]", "value": "Active"}]}
{"smiles": "Cc1cc(O)cc(C)c1C[C@H](N)C(=O)N[C@H](CCCN=C(N)N)C(=O)N[C@H]1Cc2ccccc2CN(CC(N)=O)C1=O", "values": [{"measurement": "Activity", "setting": "Rattus norvegicus [23]", "value": "Toxic"}]}
{"smiles": "Cc1cc(O)cc(C)c1C[C@H](N)C(=O)N[C@H](CCCNC(=N)N)C(=O)N[C@H]1Cc2ccccc2CN(CC(=O)N(C)Cc2ccccc2)C1=O", "values": [{"measurement": "Ratio Ki", "setting": "Rattus norvegicus [16]", "value": 24.8}]}
{"smiles": "Cc1cc(O)cc(C)c1C[C@H](N)C(=O)N[C@H](CCCNC(=N)N)C(=O)N[C@H]1Cc2ccccc2CN(CCC(=O)N(C)Cc2cc(C(F)(F)F)cc(C(F)(F)F)c2)C1=O", "values": [{"measurement": "Kb", "setting": "Substance-P receptor [12]", "value": 912, "unit": "nM"}, {"measurement": "Ki", "setting": "[13]", "value": 2.14, "unit": "nM"}, {"measurement": "Ki", "setting": "Substance-P receptor [14]", "value": 59.7, "unit": "nM"}, {"measurement": "IC50", "setting": "Mu-type opioid receptor [15]", "value": 11.3, "unit": "nM"}, {"measurement": "Ratio Ki", "setting": "Rattus norvegicus [16]", "value": 25.3}, {"measurement": "Ki", "setting": "Mu-type opioid receptor [17]", "value": 0.08, "unit": "nM"}, {"measurement": "IC50", "setting": "[18]", "value": 6.2, "unit": "nM"}]}
